Measurements from ChEMBL document CHEMBL4007408, “Identification of Novel Triazole-Based Nicotinamide Phosphoribosyltransferase (NAMPT) Inhibitors Endowed with Antiproliferative and Antiinflammatory Activity” (J Med Chem, 2017).
Blank lines part the entries; values can stand above or below the compound they belong to. Activity calls are given as the source filed them. No cut-off for these calls is given here.

Key:
SH-SY5Y = assay: Cytotoxicity against human SH-SY5Y cells assessed as reduction in cell viability after 56 hrs by MTT assay; assay type: functional, cell-based
[1] = molecular target: Nicotinamide phosphoribosyltransferase (Mus musculus, UniProt Q99KQ4); assay: Inhibition of recombinant mouse NAMPT expressed in bacterial expression system using nicotinamide as substrate after 1 hr by fluorescence based NMNAT-3 enzyme coupled assay
Liver [2] = assay: Drug metabolism in human liver microsomes assessed as pyridine N-oxidation by measuring 7-(4-(pyridin-3-yl)-1H-1,2,3-triazol-1-yl)heptanoic acid formation after 60 mins in presence of NADPH-regenerating system by LC-UV analysis; assay type: ADME, microsome
How it was run: (§1)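 Metabolites were characterized by LC-ESI-MSn on supernatants of 60 min, 37 °C incubations. Each used 50 μM substrate with rat or human liver microsomes (1.0 mg/ml protein) in 50 mM Tris-HCl pH 7.4 with 3.3 mM MgCl2, 1% acetonitrile and an NADPH-regenerating system. Reactions were quenched with cold acetonitrile and centrifuged.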

Liver [3] = assay: Drug metabolism in human liver microsomes assessed as pyridine N-oxidation by measuring biphenyl-2-carboxamide formation after 60 mins in presence of NADPH-regenerating system by LC-UV analysis; assay type: ADME, microsome; conditions: 1 h; how it was run: as §1
Liver [4] = assay: Drug metabolism in Wistar Han rat liver microsomes assessed as pyridine N-oxidation by measuring 7-(4-(pyridin-3-yl)-1H-1,2,3-triazol-1-yl)heptanoic acid formation after 60 mins in presence of NADPH-regenerating system by LC-UV analysis; assay type: ADME, microsome; how it was run: as §1
Liver [5] = assay: Drug metabolism in Wistar Han rat liver microsomes assessed as pyridine N-oxidation by measuring biphenyl-2-carboxamide formation after 60 mins in presence of NADPH-regenerating system by LC-UV analysis; assay type: ADME, microsome; conditions: 1 h; how it was run: as §1
[6] = molecular target: Nicotinamide phosphoribosyltransferase (Homo sapiens, UniProt P43490); assay: Inhibition of NAMPT in human Jurkat T cells assessed as reduction in NAD levels; assay type: cell-based
Liver [7] = assay: Stability in human liver microsomes after 60 mins by LC-ESI-MS analysis; assay type: ADME, microsome; conditions: 1 h
Liver [8] = assay: Stability in Wistar Han rat liver microsomes after 60 mins by LC-ESI-MS analysis; assay type: ADME, microsome; conditions: 1 h
[9] = Drug metabolism in Wistar Han rat liver microsomes assessed as mixed function oxidase mediated compound cleavage by measuring compound remaining after 60 mins in presence of NADPH-regenerating system by LC-UV analysis; assay type: ADME; conditions: read-out: Stability
How it was run: (§2)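 Substrate at 50 μM final, with rat or human liver microsomes at 1.0 mg/ml protein, in 50 mM Tris-HCl pH 7.4. Mix held 3.3 mM MgCl2, 1% acetonitrile and an NADPH-regenerating system (1.3 mM β-NADP, 3.3 mM glucose 6-phosphate, 0.4 U/ml G6PDH). Shaken 60 min at 37 °C, stopped with ice-cold acetonitrile. LC-UV gave % residual substrate versus a no-microsome control, mean of two replicates.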

[10] = Drug metabolism in human liver microsomes assessed as mixed function oxidase mediated compound cleavage by measuring compound remaining after 60 mins in presence of NADPH-regenerating system by LC-UV analysis; assay type: ADME; conditions: read-out: Stability; how it was run: as §2
[11] = Stability in Wistar Han rat liver microsomes assessed as mixed function oxidase mediated compound cleavage after 60 mins in presence of NADPH-regenerating system by LC-UV analysis; assay type: ADME; conditions: 1 h; how it was run: as §2
Liver [12] = assay: Stability in human liver microsomes assessed as mixed function oxidase mediated compound cleavage after 60 mins in presence of NADPH-regenerating system by LC-UV analysis; assay type: ADME, microsome; conditions: 1 h; how it was run: as §2
Liver [13] = assay: Drug metabolism in Wistar Han rat liver microsomes assessed as pyridine N-oxidation after 60 mins in presence of NADPH-regenerating system by LC-UV analysis; assay type: ADME, microsome; conditions: 1 h; how it was run: as §1
Liver [14] = assay: Drug metabolism in human liver microsomes assessed as pyridine N-oxidation after 60 mins in presence of NADPH-regenerating system by LC-UV analysis; assay type: ADME, microsome; conditions: 1 h; how it was run: as §1
[15] = Half life in athymic Nu/Nu Harlan mouse at 10 mg/kg, iv administered as single dose up to 24 hrs by LC-ESI-MS analysis; assay type: ADME, organism-based; conditions: in vivo
[16] = AUC in athymic Nu/Nu Harlan mouse at 10 mg/kg, iv administered as single dose up to 24 hrs by LC-ESI-MS analysis; assay type: ADME, organism-based; design: time < 24 hr, dose 10 mg/kg, route intravenous; conditions: in vivo
[17] = Clearance in athymic Nu/Nu Harlan mouse at 10 mg/kg, iv administered as single dose up to 24 hrs by LC-ESI-MS analysis; assay type: ADME, organism-based; conditions: in vivo
[18] = Volume of distribution in athymic Nu/Nu Harlan mouse at 10 mg/kg, iv administered as single dose up to 24 hrs by LC-ESI-MS analysis; assay type: ADME, organism-based; conditions: in vivo
A2780 [19] = assay: Cytotoxicity against human A2780 cells assessed as reduction in cell viability; assay type: functional, cell-based
A2780 [20] = assay: Antitumor activity against human A2780 cells xenografted in athymic nu/nu Harlan mouse assessed as reduction in tumor growth at 10 mg/kg, ip bid administered for 8 consecutive days; assay type: functional, organism-based
Liver [21] = assay: Drug level in human liver microsomes treated with N-(7-(4-(Pyridin-3-yl)-1H-1,2,3-triazol-1-yl)heptyl)-[1,1'-biphenyl]-2-carboxamide after 60 mins in presence of NADPH-regenerating system by LC-UV analysis; assay type: ADME, microsome; how it was run: as §2
Liver [22] = assay: Drug level in Wistar Han rat liver microsomes treated with N-(7-(4-(Pyridin-3-yl)-1H-1,2,3-triazol-1-yl)heptyl)-[1,1'-biphenyl]-2-carboxamide after 60 mins in presence of NADPH-regenerating system by LC-UV analysis; assay type: ADME, microsome; how it was run: as §2
[23] = Homo sapiens, SH-SY5Y, 56 h, read-out: EC50

Nicotinamide phosphoribosyltransferase (Mus musculus, UniProt Q99KQ4), sequence (Q99KQ4 whole entry): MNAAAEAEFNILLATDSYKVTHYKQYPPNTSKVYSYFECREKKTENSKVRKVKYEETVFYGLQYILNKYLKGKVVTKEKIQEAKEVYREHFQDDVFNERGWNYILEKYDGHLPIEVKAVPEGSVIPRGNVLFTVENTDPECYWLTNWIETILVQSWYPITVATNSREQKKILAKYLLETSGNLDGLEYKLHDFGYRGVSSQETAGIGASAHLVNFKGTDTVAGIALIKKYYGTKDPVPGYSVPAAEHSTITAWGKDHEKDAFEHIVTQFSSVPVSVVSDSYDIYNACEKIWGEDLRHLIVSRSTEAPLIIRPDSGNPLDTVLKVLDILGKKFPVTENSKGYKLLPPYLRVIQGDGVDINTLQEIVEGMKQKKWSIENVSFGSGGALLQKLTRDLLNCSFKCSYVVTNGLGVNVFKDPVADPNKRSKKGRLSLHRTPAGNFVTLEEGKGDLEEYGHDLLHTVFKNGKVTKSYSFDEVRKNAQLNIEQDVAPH
Nicotinamide phosphoribosyltransferase (Homo sapiens, UniProt P43490), sequence (P43490 whole entry): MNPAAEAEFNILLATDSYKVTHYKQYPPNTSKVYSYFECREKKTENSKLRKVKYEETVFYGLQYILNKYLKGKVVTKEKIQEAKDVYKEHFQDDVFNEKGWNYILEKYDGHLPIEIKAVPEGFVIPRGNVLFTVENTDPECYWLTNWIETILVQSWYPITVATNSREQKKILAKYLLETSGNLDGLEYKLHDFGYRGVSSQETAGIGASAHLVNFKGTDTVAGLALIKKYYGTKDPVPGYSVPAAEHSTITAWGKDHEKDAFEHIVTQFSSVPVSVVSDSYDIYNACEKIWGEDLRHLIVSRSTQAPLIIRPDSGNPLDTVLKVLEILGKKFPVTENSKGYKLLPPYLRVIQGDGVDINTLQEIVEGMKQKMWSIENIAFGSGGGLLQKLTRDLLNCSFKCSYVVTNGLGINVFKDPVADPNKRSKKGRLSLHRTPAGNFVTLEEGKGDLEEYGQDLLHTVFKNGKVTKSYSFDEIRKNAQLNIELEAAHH

SMILES: O=C(NCCCCCCn1cc(-c2cccnc2)nn1)Nc1ccccc1-c1ccccc1
EC50 (SH-SY5Y; [23]): 43 nM

SMILES: c1ccc(-c2ccccc2-n2cc(CCCCCCCc3cn(-c4cccnc4)nn3)nn2)cc1
EC50 (SH-SY5Y; [23]): > 500 nM

SMILES: O=C(NCCCCCCn1cc(-c2cccnc2)nn1)c1ccccc1-c1ccccc1
EC50 (SH-SY5Y; [23]): 22.2 nM

IC50 [1]: Not Active
Drug metabolism (Liver [2]): Metabolite_Detected
Drug metabolism (Liver [3]): Metabolite_Detected
Drug metabolism (Liver [4]): Metabolite_Detected
Drug metabolism (Liver [5]): Metabolite_Detected
SMILES: [O-][n+]1cccc(-c2cn(CCCCCCOc3ccccc3-c3ccccc3)nn2)c1
EC50 (SH-SY5Y; sh-sy5y): Not Active

SMILES: O=C(NCCCCCCCCn1cc(-c2cccnc2)nn1)c1ccccc1-c1ccccc1
EC50 (SH-SY5Y; [23]): 194 nM

IC50 [1]: Not Active
Drug metabolism (Liver [2]): Metabolite_Detected
Drug metabolism (Liver [3]): Metabolite_Detected
Drug metabolism (Liver [4]): Metabolite_Detected
Drug metabolism (Liver [5]): Metabolite_Detected
SMILES: O=C(NCCCCCCCn1cc(-c2ccc[n+]([O-])c2)nn1)c1ccccc1-c1ccccc1
EC50 (SH-SY5Y; sh-sy5y): Not Active

SMILES: c1ccc(-c2ccccc2OCc2ccc(CCn3cc(-c4cccnc4)nn3)cc2)cc1
EC50 (SH-SY5Y; [23]): 160 nM

SMILES: O=S(=O)(NCCCCCCn1cc(-c2cccnc2)nn1)c1ccccc1-c1ccccc1
EC50 (SH-SY5Y; [23]): 100 nM

IC50 ([1]; read-out: IC50): 8.1 nM
IC50 [6]: 7.8 nM
Stability (Liver [7]): Stable
Stability (Liver [8]): Stable
remaining at 1 h [9]: 47%
remaining at 1 h [10]: 87%
Stability [11]: Stable
Stability (Liver [12]): Stable
Drug metabolism (Liver [13]): Metabolite_Detected
Drug metabolism (Liver [14]): Metabolite_Detected
half-life [15]: 1.48 h
AUC at 24 h [16]: 2250 ng·h/mL
clearance [17]: 74 mL/min/kg
Vd [18]: 9.4 L/kg
SMILES: c1ccc(-c2ccccc2-c2cn(CCCCCCCn3cc(-c4cccnc4)nn3)nn2)cc1
EC50 (SH-SY5Y; [23]): 9.1 nM
IC50 (A2780 [19]): 5.8 nM
inhibition (A2780 [20]): inactive

SMILES: O=C(CCCCCCCc1cnc(-c2cccnc2)s1)Nc1ccccc1-c1ccccc1
EC50 (SH-SY5Y; [23]): 5250 nM

IC50 ([1]; read-out: IC50): 47 nM
SMILES: O=S(=O)(NCCCCCCCCn1cc(-c2cccnc2)nn1)c1ccccc1-c1ccccc1
EC50 (SH-SY5Y; [23]): 12.6 nM

SMILES: c1ccc(-c2ccccc2-c2cn(CCCCCCCCn3cc(-c4cccnc4)nn3)nn2)cc1
EC50 (SH-SY5Y; [23]): 74.5 nM

Drug metabolism (Liver [21]): Metabolite_Detected
Drug metabolism (Liver [22]): Metabolite_Detected
SMILES: O=C(O)CCCCCCn1cc(-c2cccnc2)nn1

SMILES: O=S(=O)(NCCCCCCCn1cc(-c2cccnc2)nn1)c1ccccc1-c1ccccc1
EC50 (SH-SY5Y; [23]): 99.2 nM

SMILES: O=S(=O)(NCCCCCCn1cc(-c2cccnc2)nn1)c1ccccc1Br
EC50 (SH-SY5Y; [23]): 175 nM

SMILES: O=C(Nc1ccccc1-c1ccccc1)OCCCCCCn1cc(-c2cccnc2)nn1
EC50 (SH-SY5Y; [23]): 34 nM

SMILES: c1ccc(-c2ccccc2-c2cn(CCCCCCCc3cn(-c4cccnc4)nn3)nn2)cc1
EC50 (SH-SY5Y; [23]): 84.2 nM

SMILES: O=C(NCCCCCCCCn1cc(-c2cccnc2)nn1)Nc1ccccc1-c1ccccc1
EC50 (SH-SY5Y; [23]): 154 nM

SMILES: O=C(Nc1ccccc1-c1ccccc1)OCCCCCCCn1cc(-c2cccnc2)nn1
EC50 (SH-SY5Y; [23]): 36 nM

SMILES: c1ccc(-c2ccccc2-n2cc(CCCCCCCn3cc(-c4cccnc4)nn3)nn2)cc1
EC50 (SH-SY5Y; [23]): 55.1 nM
